Results published in ChEMBL document CHEMBL1151263, “Cytotoxic phenylpropanoid glycosides from the stems of Smilax china” (2005).
Values after ≈ are worked out from the molar mass of the structure shown.

Legend:
Type in all cases: functional
MCF7 = assay: Cytotoxicity against human MCF7 cells after 3 days by MTT assay; details: MCF7, 72 h, read-out: ED50 (the source's name)
Outline: (§1)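 Cells grown in RPMI-1640 and seeded in 96-well plates for 4 h before samples were added at four concentrations. Incubation at 37 °C for 3 days, then MTT added for 5 h. Medium removed, formazan dissolved in DMSO with 10 min shaking, absorbance read at 550 nm. ED50 reported in µg/mL.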

HeLa = assay: Cytotoxicity against human HeLa cells after 3 days by MTT assay; details: 72 h, read-out: ED50 (the source's name); outline: as §1
[1] = Cytotoxicity against human Medulloblastoma cells after 3 days by MTT assay; details: Medulloblastoma cell, 72 h, read-out: ED50 (the source's name); outline: as §1
KB = assay: Cytotoxicity against human KB cells after 3 days by MTT assay; details: 72 h, read-out: ED50 (the source's name); outline: as §1
A549 = assay: Cytotoxicity against human A549 cells after 3 days by MTT assay; details: A549, 72 h, read-out: ED50 (the source's name); outline: as §1
DLD-1 = assay: Cytotoxicity against human DLD1 cells after 3 days by MTT assay; details: DLD-1, 72 h, read-out: ED50 (the source's name); outline: as §1

Structure (SMILES) | EC50 (MCF7) [mg/L] | EC50 (HeLa) [mg/L] | EC50 [1] [mg/L] | EC50 (KB) [mg/L] | EC50 (A549) [mg/L] | EC50 (DLD-1) [mg/L]
COc1cccc2c1C(=O)c1c(O)c3c(c(O)c1C2=O)C[C@@](O)(C(=O)CO)C[C@@H]3O[C@H]1C[C@H](N)[C@H](O)[C@H](C)O1 [DOXORUBICIN] | 0.1 (≈ 0.184 µM) | 0.1 (≈ 0.184 µM) | 0.1 (≈ 0.184 µM) | 0.1 (≈ 0.184 µM) | 0.1 (≈ 0.184 µM) | 0.1 (≈ 0.184 µM)
COc1cc(/C=C/C(=O)OC[C@H]2O[C@@](CO)(O[C@H]3O[C@H](COC(C)=O)[C@@H](OC(C)=O)[C@H](O)[C@H]3O)[C@@H](OC(=O)/C=C/c3ccc(O)c(OC)c3)[C@@H]2O)ccc1O [SMILASIDE A] | 10.8 (≈ 13.9 µM) | 8.9 (≈ 11.4 µM) | 11.3 (≈ 14.5 µM) | 11.2 (≈ 14.4 µM) | 7.1 (≈ 9.12 µM) | 11.6 (≈ 14.9 µM)
COc1cc(/C=C/C(=O)OC[C@H]2O[C@@](CO)(O[C@H]3O[C@H](CO)[C@@H](O)[C@H](O)[C@H]3OC(C)=O)[C@@H](OC(=O)/C=C/c3ccc(O)c(OC)c3)[C@@H]2O)ccc1O [SMILASIDE B] | 10.3 (≈ 14 µM) | > 20 | 9.4 (≈ 12.8 µM) | > 20 | 12 (≈ 16.3 µM) | > 20
COc1cc(/C=C/C(=O)OC[C@H]2O[C@@](COC(=O)/C=C/c3ccc(O)cc3)(O[C@H]3O[C@H](CO)[C@@H](O)[C@H](O)[C@H]3O)[C@@H](OC(=O)/C=C/c3ccc(O)c(OC)c3)[C@@H]2O)ccc1O [SMILASIDE C] | > 20 | > 20 | > 20 | > 20 | > 20 | > 20
COc1cc(/C=C/C(=O)OC[C@H]2O[C@@](COC(=O)/C=C/c3ccc(O)cc3)(O[C@H]3O[C@H](CO)[C@@H](O)[C@H](O)[C@H]3O)[C@@H](OC(=O)/C=C/c3ccc(O)c(OC)c3)[C@@H]2OC(C)=O)ccc1O [SMILASIDE D] | > 20 | 7.3 (≈ 8.27 µM) | 11.9 (≈ 13.5 µM) | 13 (≈ 14.7 µM) | 8.4 (≈ 9.51 µM) | 2.7 (≈ 3.06 µM)
COc1cc(/C=C/C(=O)OC[C@H]2O[C@@](COC(=O)/C=C/c3ccc(O)cc3)(O[C@H]3O[C@H](COC(C)=O)[C@@H](O)[C@H](O)[C@H]3O)[C@@H](OC(=O)/C=C/c3ccc(O)c(OC)c3)[C@@H]2O)ccc1O [SMILASIDE E] | 13 (≈ 14.7 µM) | 5.1 (≈ 5.78 µM) | 12.2 (≈ 13.8 µM) | 5.5 (≈ 6.23 µM) | 12.4 (≈ 14 µM) | 4.5 (≈ 5.1 µM)
COc1cc(/C=C/C(=O)OC[C@H]2O[C@@](COC(=O)/C=C/c3ccc(O)cc3)(O[C@H]3O[C@H](COC(C)=O)[C@@H](O)[C@H](O)[C@H]3OC(C)=O)[C@@H](OC(=O)/C=C/c3ccc(O)cc3)[C@@H]2O)ccc1O [SMILASIDE F] | 13 (≈ 14.5 µM) | 8.3 (≈ 9.28 µM) | > 20 | 9 (≈ 10.1 µM) | > 20 | 5 (≈ 5.59 µM)
